# UPR XBP1 act = activators of adaptive arm of unfolded protein response (XBP1) | 0.33% of 330,000 active | AID 463104 | activation, % at 20 µM | CHO-XBP1 luciferase reporter, IRE1-XBP1 UPR activation, luminescence; percent of tunicamycin response, DMSO as zero;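 active = versus positive control, 20 µM dose yields 30% or more activation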;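 also: 100% = tunicamycin at 10 µg/mL and 0% = DMSO only wells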
#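 Test system: CHO-XBP1 luciferase reporter cells | Buffer or medium: Serum-containing F12 medium, 10% FBS | Schedule: 6 h compound exposure at 37 °C, 5% CO2 | Detection: Steady-Glo luciferase glow luminescence, 10 min after reagent addition | Read-out basis: Activation, % of tunicamycin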
# Beta cell apopt = beta cell apoptosis inhibition. INS-1E cytokine-induced death, ATP luminescence, 48 h; percent of positive-control rescue, neutral wells zero. protection from apoptosis, % (no concentration beside the values). 0.8% of 300,000 active;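 active = Every replicate reaches about 75%, or at least half do and their mean reaches it too, limit read from the data; inconclusive = At least half of replicates reach the limit but their mean does not; inactive = Under half of replicates reach the limit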;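 also: 0% = cytokine-treated negative control wells and 100% = positive control rescue; higher means more ATP so stronger rescue from cytokine killing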
# CSC inhib = cancer stem cell inhibition; cancer stem cell-like cells viability, luminescence; 1.1% of 300,000 active; AID 2717; inhibition, % at 7.5 µM; in the data active = inhibition above about 75%; inconclusive = no clear call, values can overlap the other calls; tested in HMLE shEcad cells
# Mdm2-MdmX inh = human Mdm2/MdmX binding inhibition; 3% of 330,000 active; O15151+Q00987; SaOS-2 split-luciferase Mdm2/MdmX complementation, luminescence; AID 485346; inhibition, % at 8 µM;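 active = inhibition of at least 50% at 8 µM in the primary screen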
# Target sequence (O15151 whole entry, looked up): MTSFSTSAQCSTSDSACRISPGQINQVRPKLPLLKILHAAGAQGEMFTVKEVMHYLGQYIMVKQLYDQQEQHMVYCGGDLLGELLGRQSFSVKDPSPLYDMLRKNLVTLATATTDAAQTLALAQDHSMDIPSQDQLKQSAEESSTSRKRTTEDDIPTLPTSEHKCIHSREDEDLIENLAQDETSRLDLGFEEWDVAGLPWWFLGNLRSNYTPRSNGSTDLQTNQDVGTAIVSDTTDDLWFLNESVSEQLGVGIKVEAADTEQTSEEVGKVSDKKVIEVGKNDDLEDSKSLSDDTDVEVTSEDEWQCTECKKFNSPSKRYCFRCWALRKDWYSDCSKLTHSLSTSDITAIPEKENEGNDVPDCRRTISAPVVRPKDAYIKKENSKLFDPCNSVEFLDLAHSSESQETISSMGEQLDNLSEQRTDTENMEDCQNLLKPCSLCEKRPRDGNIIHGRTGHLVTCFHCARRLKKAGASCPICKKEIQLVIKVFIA
# Target sequence (Q00987 whole entry, looked up): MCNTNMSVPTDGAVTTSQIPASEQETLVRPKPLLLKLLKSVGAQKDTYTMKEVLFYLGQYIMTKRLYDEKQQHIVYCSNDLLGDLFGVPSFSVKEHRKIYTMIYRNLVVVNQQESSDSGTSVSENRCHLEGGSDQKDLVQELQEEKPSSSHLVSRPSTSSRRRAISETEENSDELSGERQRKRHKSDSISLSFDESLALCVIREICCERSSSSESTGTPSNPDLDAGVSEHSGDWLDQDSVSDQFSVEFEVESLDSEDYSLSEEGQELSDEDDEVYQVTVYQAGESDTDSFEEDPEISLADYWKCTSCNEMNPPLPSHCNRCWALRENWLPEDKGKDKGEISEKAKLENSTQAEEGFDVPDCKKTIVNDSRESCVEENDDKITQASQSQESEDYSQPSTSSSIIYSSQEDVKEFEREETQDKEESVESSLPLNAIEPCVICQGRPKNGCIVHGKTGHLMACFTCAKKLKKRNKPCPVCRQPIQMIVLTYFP
# UPR CHOP act = apoptotic UPR (CHOP) activation. CHO-CHOP luciferase reporter, luminescence; percent of tunicamycin response over DMSO baseline. activation, % at 10 µM. 0.34% of 330,000 active;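 active = at 10 µM dose, activation of 40% or more, normalized to positive control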;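 also: 100% = tunicamycin at 10 µg/mL and 0% = DMSO alone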
#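 System: CHO-CHOP luciferase reporter cell line; amount: 500 cells/well; buffer or medium: F12 medium containing 10% fetal bovine serum; incubation: 6 h compound exposure at 37 °C after overnight seeding; measured by: luciferase luminescence after 10 min with Steady-Glo reagent; evaluation: % reporter activation, DMSO baseline versus tunicamycin full activation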
# T cruzi inh = blocks replication of Trypanosoma cruzi. inhibition, % (no concentration beside the values). 1.4% of 300,000 active. T. cruzi beta-gal in NIH3T3, luminescence, 90 h. AID 1885;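 active = mean inhibition across valid replicates above about 55%, limit read from the data; inconclusive = mean below that limit but half or more replicates reach it; inactive = mean below it, under half of replicates reach it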;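 also: signal also drops with host cell toxicity which is not excluded here; 0% = plate median of DMSO wells and 100% = zero luminescence signal; higher percent means less beta-gal luminescence so fewer parasites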
#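 Incubation – ≥90 h infection period, 3 h prior cell attachment · System – NIH/3T3 fibroblasts plus reporter T. cruzi · Doses – compound pinned at 50 nL/well, DMSO · Read-out basis – percent inhibition of parasite-derived β-gal signal · Signal – luminescent β-galactosidase signal after 60 min lysis · Also added – 5000 T. cruzi trypomastigotes/well · Medium – Low-serum DMEM with 2% FBS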
# Numbers without * were called inactive; ? = inconclusive; / = no result given. An excerpt weighted towards active compounds, which were near 5% of everything screened.
SMILES,UPR XBP1 act,Beta cell apopt,CSC inhib,Mdm2-MdmX inh,UPR CHOP act,T cruzi inh
CC(C)Cc1nc2oc3c(=O)[nH]cnc3c2c2c1CCCC2,-1,10,-4,20,0,-7
O=Cc1ccc(Oc2cc(-c3ccccc3)nc(-c3ccccc3)n2)cc1,2,9,100*,19,5,25
O=C(Nc1c(-c2ccccc2)nc2sccn12)c1ccccc1,-2,-4,9,-7,-1,-5
COc1ccc(C)cc1NC(=O)CCC(=O)Nc1ccc2nc(N3CCN(C)CC3)cc(C)c2c1,0,4,/,44,-1,65*
O=[N+]([O-])c1nn(-c2ccccc2)[n+]([O-])c1N1CCN(c2ccccc2)CC1,-3,-2,-26,-20,-3,85*
COc1ccc([N+](=O)[O-])cc1NC(=O)c1ccc(N2C(=O)CCC2=O)cc1,0,-6,-8,-16,1,-5
CCCn1nc(C(=O)NCC2COc3ccccc3O2)c2ccccc2c1=O (centres undefined),2,4,/,-13,-2,/
COc1cccc(C(=O)OC2CCN(C)CC2)c1,-2,-6,-2,-31,0,70*
O=S(=O)(c1cccc(C(F)(F)F)c1)N1CCCC1c1cccnc1 (centres undefined),-1,-2,-10,15,1,/
CCOC(=O)c1cc2c(=O)n3ccccc3nc2n(C(C)C)c1=NC(=O)c1c(-c2c(F)cccc2Cl)noc1C,4,5,63,36,4,58*
COc1cccc(CNc2ccc3c(c2)CCC3)c1,-1,6,6,22,13,60*
Cc1cc2cc3c(cc2nc1SCC(=O)N1CCCC1)OCCO3,1,/,/,-11,0,18
Cc1ccc(C(=O)ONc2ccc(N=NC(=O)c3ccccc3O)cc2)cc1,-1,4,78*,-10,-1,-4
Cc1cccc(NC(=O)Cn2c(/C=C/c3ccccc3)nc3ccccc32)c1,-3,80*,14,-40,5,17
O=C(Cc1ccc(Cl)cc1)Nc1ccc2c(c1)C(=O)NC2=O,-1,119*,91*,18,1,-7
Cc1nn(-c2ccccc2)c(C)c1/C=N/NC(=O)c1cc(-c2ccc(Br)s2)[nH]n1,15,31,76*,49,3,5
COc1cccc(/C=N/NC(=O)CSc2nnc(C)n2-c2ccccc2)c1O,3,11,77*,28,-1,-17
CCOc1ccc(NC(=O)CNC(=O)c2nn(-c3ccc(OC)c(OC)c3)c(=O)c3ccccc23)cc1,3,0,0,0,2,-20
CCN(c1ccccc1)S(=O)(=O)c1ccc(Cl)c(NC(=O)COC(=O)c2cc(O)c3ccccc3c2O)c1,2,79*,103*,17,5,6
O=C(C1CCN(S(=O)(=O)c2cccs2)CC1)N(c1ccccn1)C1CCCCC1,0,2,2,20,-2,7
COc1ccc(NS(=O)(=O)c2cc(-c3cnc(C4CC4)o3)ccc2C)cc1,2,17,80*,44,-1,-2
O=[N+]([O-])c1nn(-c2ccccc2)n(O)c1=NCCc1ccccc1,-2,30,0,-7,1,58*
C=CC[C@H](CC(=O)NCCO)C(=O)NCCOC(=O)[C@@H](CC=C)CC(=O)OC(C)(C)C,-4,-4,/,-20,-1,/
O=C(NCCCn1ccnc1)c1ccc(N2CCCCCC2)c([N+](=O)[O-])c1,2,95*,60,5,-1,16
COc1ccc2c(c1OC)C(=O)OC2Nc1nc(-c2ccc([N+](=O)[O-])cc2)cs1 (centres undefined),4,-1,-3,-9,4,12
SMILES,UPR XBP1 act,Beta cell apopt,CSC inhib,Mdm2-MdmX inh,UPR CHOP act,T cruzi inh
CC(OC(=O)c1ccc(F)cc1)C(=O)Nc1nc(-c2cccc([N+](=O)[O-])c2)cs1 (centres undefined),-1,-4,-1,15,2,-12
Cc1ccc(CNc2cc(-c3nn4c(C)nnc4s3)ccc2C)s1,11,/,/,41,1,14
CC(=O)Nc1ccc(C(=O)Nc2nc(-c3ccccn3)cs2)cc1,-4,16,17,26,0,19
Cc1cc(Cl)c(S(=O)(=O)N2CCN(c3ccc(F)cc3)CC2)cc1OCC(=O)NC1CCCCC1,0,103*,3,18,1,?
c1ccc2c(Nc3nnc(-c4ccncc4)s3)cccc2c1,-3,1,7,3,1,57*
CC(=O)Oc1ccc(-c2csc(Nc3ccc(Cl)cn3)n2)cc1,15,/,95*,18,11,39
O=C(NCc1ccco1)C(c1ccccc1F)N(Cc1cccnc1)C(=O)Cn1nnc2ccccc21 (centres undefined),-3,0,-10,2,-1,66*
O=[N+]([O-])c1ccccc1N/N=C/c1cccc(O)c1O,-1,20,86*,-35,11,-24
Cc1ccc(S(=O)(=O)/N=C(\N)Nc2nc(C)c3ccccc3n2)cc1,2,0,0,-36,0,19
O=C(Nc1ccc(Nc2ccccc2)cc1)c1cccc(F)c1,2,7,75*,-59,8,4
COc1ccc(N2CCN(C(=O)c3ccc(Cn4c(=S)[nH]c5ccc(N6CCOCC6)cc5c4=O)cc3)CC2)cc1,-3,14,46,-27,0,68*
CCOC(=O)N1CCN(c2ncnc3c2[nH]c2ccc(OC)cc23)CC1,1,-2,-2,2,0,31
CC(C)(C)NC(=O)NC(=O)CN1C(=O)NC(c2ccccc2)(c2ccccc2)C1=O,-9,1,29,-2,5,-5
C/C(=N\Nc1nc(N)cc(Cl)n1)c1cccc(N)c1,-2,-1,-2,18,1,-4
COc1ccc(C(=O)NCC2(c3ccccc3)CCCC2)c(OC)c1,-4,12,83*,8,2,21
CC(=O)c1sc(NC(=O)c2cc(-c3ccccc3)nn2-c2ccccc2)nc1C,-4,-6,13,32,-1,-2
CCOC(=O)c1[nH]cnc1C(=O)Nc1ccc([N+](=O)[O-])cc1,1,8,10,10,1,3
COc1cc(CN(C)CCc2ccccc2)ccc1OCc1ccccc1,4,6,59,22,1,63*
O=C(NCC1CCCN(Cc2ccccc2F)C1)c1cccc(C(F)(F)F)c1 (centres undefined),-1,-3,4,1,-4,66*
O=C(CCN1C(=O)NC2(CCCC2)C1=O)Nc1cccc(S(=O)(=O)N2CCOCC2)c1,-1,-1,18,-11,-1,/

# Screening results (PubChem BioAssay)
